Shown are actives, neighbours in structure and some others; about 3.3% of the full set was active somewhere.
SENP6 inh: SENP6 protease inhibitors, primary screen, biochemical, luminescence, uHTS; Recombinant SENP6 catalytic domain, aminoluciferin luminescence; inhibition, % at 10 µM; hit rate 1.8% among 330,000;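 active = inhibition above about 50% at the single tested dose, limit read from the data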
CendR NRP1 mod: modulators of CendR peptide binding to NRP-1, primary screen, biochemical, fluorescence polarization, uHTS; FAM-RPARPAR peptide binding to NRP-1; inhibition, % at 25 µM; hit rate 0.85% among 360,000;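 active = inhibition or corrected inhibition above about 18%, plus a signal ratio from 0.5 to 1.5, limit read from the data, passing the limit was not always enough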
SENP8 block-1: SENP8 protease inhibitors, primary screen, biochemical, luminescence; Sentrin-specific protease 8 (Homo sapiens), Q96LD8; purified SENP8, Z-RLRGG-aminoluciferin cleavage; inhibition, % at 10 µM; hit rate 1.2% among 330,000; AID 2540, 2010; in the data active = inhibition above about 50%
Target sequence (Q96LD8 whole entry, looked up): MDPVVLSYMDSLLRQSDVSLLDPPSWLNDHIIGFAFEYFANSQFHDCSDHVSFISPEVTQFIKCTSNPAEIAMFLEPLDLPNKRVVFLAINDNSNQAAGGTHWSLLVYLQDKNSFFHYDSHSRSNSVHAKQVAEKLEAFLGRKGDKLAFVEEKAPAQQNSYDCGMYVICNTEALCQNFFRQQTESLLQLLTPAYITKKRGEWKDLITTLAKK
SENP7 block: SENP7 protease inhibitors, primary screen, biochemical, luminescence, uHTS; recombinant SENP7, Z-RLRGG-aminoluciferin luminescence, 40 min; inhibition, % at 5 µM; hit rate 1.5% among 330,000; AID 434973, 2010;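 active = inhibition above about 50% at the single test dose, limit read from the data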
Target sequence (Q9BQF6 706-1050 limits assumed): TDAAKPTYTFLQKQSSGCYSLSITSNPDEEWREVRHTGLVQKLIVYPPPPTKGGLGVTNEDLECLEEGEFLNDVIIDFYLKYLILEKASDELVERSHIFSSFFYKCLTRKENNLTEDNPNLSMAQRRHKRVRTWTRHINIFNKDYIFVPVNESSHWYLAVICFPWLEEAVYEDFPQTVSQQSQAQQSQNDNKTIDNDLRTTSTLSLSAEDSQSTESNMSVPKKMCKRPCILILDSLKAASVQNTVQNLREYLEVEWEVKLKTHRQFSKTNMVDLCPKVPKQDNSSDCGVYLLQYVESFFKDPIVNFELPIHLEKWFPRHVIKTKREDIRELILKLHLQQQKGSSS
SENP1 FRET inh: human SENP1 catalytic domain inhibitors, primary screen, biochemical, FRET, uHTS; recombinant SENP1 catalytic domain, CyPet-SUMO1-YPet FRET cleavage; inhibition, % at 10 µM; hit rate 0.21% among 360,000; AID 624204, 2012;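 active = inhibition at least 30% at 10 µM, raw YFP signal under a set limit, fluorescence ratio 0.5 to 1.5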
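Assay system: hSENP1 catalytic domain, recombinant. Amount: SENP1 enzyme, 20 pM final. Schedule: 50 min reaction, RT, dark. Technique: FRET, CFP and YFP emission. Control set: no-enzyme wells low, DMSO-plus-enzyme wells high control.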
SENP8 block-2: human SENP8 protease inhibitors, primary screen, biochemical, fluorescence, Nedd8 protein substrate, uHTS. recombinant SENP8. hit rate 0.64% among 360,000. Sentrin-specific protease 8 (Homo sapiens), Q96LD8. inhibition, % at 20 µM; in the data active = inhibition mostly above about 40%, no sharp cut-off; inactive = mostly below about 27%
SENP8 conf: human SENP8 protease inhibitors, confirmation, biochemical, Nedd8 protein substrate, single concentration. shares compounds with SENP8 block-2. purified SENP8, Nedd8-AMC/pro-Nedd8 cleavage fluorescence, 30 min. inhibition, % at 25 µM. hit rate 15% among 1,400. AID 624319, 2012; in the data active = inhibition mostly above about 39%, no sharp cut-off; inactive = mostly below about 34%
SENP1 conf: human SENP1 catalytic domain inhibitors, confirmation, biochemical, FRET endpoint, single concentration; recombinant SENP1, CyPet-SUMO1-YPet FRET cleavage; AID 651678, 2012; inhibition, % at 10 µM; shares compounds with SENP1 FRET inh; hit rate 34% among 520; in the data active = inhibition mostly above about 35%, no sharp cut-off; inactive = mostly below about 32%
SENP1 kin conf: human SENP1 catalytic domain inhibitors, confirmation, biochemical, kinetic FRET, single concentration; inhibition, % at 10 µM; hit rate 26% among 520; recombinant SENP1, CyPet-SUMO1-YPet FRET kinetic cleavage; shares compounds with SENP1 FRET inh; in the data active = inhibition mostly above about 32%, no sharp cut-off; inactive = mostly below about 29%
Numbers stand for hits; 0 = inactive; - = no result given; ! = not active in a repeat.

SMILES	SENP6 inh	CendR NRP1 mod	SENP8 block-1	SENP7 block	SENP1 FRET inh	SENP8 block-2	SENP1 conf	SENP1 kin conf	others
Nc1ccc2c(c1)C(=O)N(CCCC(=O)O)C2=O	0	0	0	0	74.4	0	56.3	0
CCOc1ccc(/C=C/C(=O)Nc2ccc(OC)cc2[N+](=O)[O-])cc1	0	0	0	0	70	41	52	34	SENP8 conf=0
COc1ccc2c(c1)c1nc3ccccc3nc1n2Cc1ccc(OC)c(OC)c1	-	0	-	-	38.6	0	62.8	52.0
CN(C)c1ccc(N2CN=C3SCC(=O)N3C2)cc1	0	0	0	0	0	52	-	-	SENP8 conf=0
N#CC1(C(N)=O)OC12CCS(=O)(=O)c1ccccc12 (configuration not stated)	-	0	-	-	0	0	-	-
C[C@@H]1CN([C@H](C)CO)C(=O)CCCn2cc(nn2)CO[C@H]1CN(C)C(=O)Nc1cccc(F)c1	-	0	-	-	0	0	-	-
COC(=O)CCCC[C@H]1SC[C@H]2NC(=O)N[C@]21O	0	-	0	0	-	-	-	-
CCOc1ccc(C(=O)COC(=O)Cn2[nH]c(=O)c3ccccc3c2=O)cc1	-	0	-	-	0	0	-	-
CC(/C=C1\SC(=S)N(CCC(=O)Nc2cccc(C(=O)O)c2)C1=O)=C\c1ccccc1	0	0	0	0	0	0	-	-
Cc1nc2ccc(S(=O)(=O)N(C)CC(=O)NCc3ccc(N(C)C)cc3)cc2s1	0	0	0	0	56.5	0	0	0
Cc1ccc(S(=O)(=O)NCC(=O)OCC(=O)Nc2ccc3c(c2)OCCO3)cc1	0	0	0	0	0	0	-	-
CCOc1ccc(CCN2C(=S)N([C@@H](CC(C)C)CN3CCCC3CN3C(=S)NC[C@@H]3CC(C)C)C[C@@H]2CC(C)C)cc1 (some centres not stated)	-	0	-	-	0	0	-	-
CSc1nnc2c(n1)OC(C)N(C(=O)c1ccccc1)c1ccccc1-2 (configuration not stated)	0	0	0	0	30	0	0	34
C#CCOCCOCCOCCNc1nc(N2CCN(C(=O)[C@H](CCCCN)n3cc(CN)nn3)CC2)nc(N2CCN(C(=O)[C@H](CCCCN)n3cc([C@@H](N)CC(N)=O)nn3)CC2)n1	-	0	-	-	0	40.2	-	-	SENP8 conf=0
COc1cc(C)ccc1OCc1cc(C(=O)NCCN2CCCC(O)C2)no1 (configuration not stated)	0	0	0	0	0	0	-	-
Nc1ccc(C2CCCc3nonc32)c2nonc12 (configuration not stated)	0	0	0	0	35	57	51	0	SENP8 conf=0
Cc1c(NN=C(C#N)C#N)c(=O)n(-c2ccccc2)n1C	0	0	0	0	46	0	0	0
CC(C)[C@H](Nc1ccc(C(F)(F)F)cc1[N+](=O)[O-])C(=O)O	0	0	0	0	0	40.9	-	-	SENP8 conf=0
Cc1ccc(NC2=C(C(=O)c3ccccc3)N(C)S(=O)(=O)c3ccccc32)cc1	0	0	0	0	33	46	35	0	SENP8 conf=0
Cn1cnc2c(=O)[nH]cc([N+](=O)[O-])c21	0	0	0	0	0	84	-	-	SENP8 conf=59
COc1ccc(-c2nc3ncccn3c2Nc2ccc3c(c2)OCCO3)cc1	0	0	0	0	32	0	0	0
Cc1ccc(CSCC(=O)Nc2cc(S(=O)(=O)N3CCOCC3)ccc2OCC(F)(F)F)cc1	-	0	-	-	0	0	-	-
COc1cc(=O)n(C)c2c(O)cccc12	0	0	0	0	0	56	-	-	SENP8 conf=0
O=C1Nc2ccccc2Oc2cc([N+](=O)[O-])cc(Oc3ccccc3)c21	0	0	0	0	59	0	0	0
COc1cccc(C2C3=C(N=c4s/c(=C\c5cccc(O)c5)c(=O)n42)c2ccccc2CC3)c1OC (configuration not stated)	0	0	0	0	50	0	0	0
SMILES	SENP6 inh	CendR NRP1 mod	SENP8 block-1	SENP7 block	SENP1 FRET inh	SENP8 block-2	SENP1 conf	SENP1 kin conf	others
Cc1ccc(S(=O)(=O)Nc2nc(-c3ccccc3)cs2)cc1	0	0	0	0	0	0	-	-
CCOC(=O)[C@]12CCCC=C1N(Cc1ccc3c(c1)OCO3)C(=O)[C@H](CC(=O)NCCCN1CCCC1=O)C2	-	0	-	-	0	0	-	-
COc1ccccc1C1C2=C(N=c3s/c(=C/c4cccc(OCC(=O)O)c4)c(=O)n31)c1ccccc1CC2 (configuration not stated)	-	0	-	-	36	0	44	0
CC(=O)c1cccc(-c2ccnc3c2CC(C(=O)Nc2ccc(Cl)c(C(F)(F)F)c2)O3)c1 (configuration not stated)	-	0	-	-	0	0	-	-
O=C(CN1CCCC1c1ccc2c(c1)OCCO2)NC(=O)Nc1ccccc1 (configuration not stated)	0	0	0	0	0	0	-	-
CCN(CC)C(=O)Cn1cc(C(=O)C(=O)N2CC=C(c3ccccc3)CC2)c2ccccc21	0	0	0	0	65	0	63	65
COc1ccc(NC(=O)C2(C)Cc3c(-c4ccc(N(C)C)cc4)ccnc3O2)cc1 (configuration not stated)	-	0	-	-	0	0	-	-
O=[N+]([O-])c1cc(Br)c(OCc2nnc(-c3ccccc3)o2)c(Br)c1	0	0	0	0	0	0	-	-
COc1cccc(C(CCc2cc(OC)c(OC)c(OC)c2)NC(C)=O)c1 (configuration not stated)	-	0	-	-	0	0	-	-
O=C(O)c1cc(N=Nc2c(O)ccc3ccccc23)cc(C(=O)O)c1	-	0	-	-	0	0	-	-
CC(C)C[C@H]1C(=O)N2CCC[C@H]2[C@]2(O)O[C@](NC(=O)C3C=C4c5cccc6[nH]c(Br)c(c56)C[C@H]4N(C)C3)(C(C)C)C(=O)N12 (some centres not stated)	0	0	0	0	0	0	-	-
COc1cccc(C(=O)Nc2ncc3c(n2)CC(C)CC3=O)c1 (configuration not stated)	0	0	0	0	0	0	-	-
CCN1/C(=C\C=C2\C(=O)N(c3ccccc3)C(=S)N2C)Sc2ccccc21	-	0	-	-	34.6	0	0	0
CN1C[C@H](C(=O)N[C@]2(C)O[C@@]3(O)[C@@H]4CCCN4C(=O)[C@H](Cc4ccccc4)N3C2=O)CC2c3cccc4[nH]cc(c34)C[C@H]21 (some centres not stated)	0	0	0	0	33.6!	0	0	0
CCOc1ccc(/C=C2\SC(=S)N(NS(=O)(=O)c3ccccc3)C2=O)cc1OC	0	0	0	0	0	0	-	-

Screening data as filed in PubChem BioAssay.
